Test results from ChEMBL document CHEMBL1122207, “Antitumor agents. 2. Bisguanylhydrazones of anthracene-9,10-dicarboxaldehydes” (1982).

Key:
Format in all cases: functional
Mus musculus [1] = species: Mus musculus; experiment: Number of survivors of the total treated mice with B-16 melanoma, at 60 days.
Summary of the method: (§1)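 BDF1 mice were implanted ip with a homogenate from 0.05 g of B-16 melanoma and dosed ip on days 1-9. Cures are survivors over total at 60 days.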

Mus musculus [2] = experiment: Percent increase in median life span of BDF1 mice with P-388 leukemia at dose 6.25 mg/kg administered intraperitoneally; details: BDF1, P388, ip, route intraperitoneal
Mus musculus [3] = experiment: Percent increase in median life span of BDF1 mice with B-16 melanoma at dose 3.00 mg/kg administered intraperitoneally; details: BDF1, B16, ip, route intraperitoneal
Summary of the method: (§2)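 BDF1 mice were implanted ip with a homogenate from 0.05 g of B-16 melanoma. Ip dosing ran on days 1-9, starting 24 h after implant, in dose-response studies following NCI protocols. The read-out was percent increase in life span (ILS). T/C ≥125% was taken as significant.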

Mus musculus [4] = species: Mus musculus; experiment: Anticancer activity measured as the number of survivors of the total treated mice with P-388 leukemia at 30 days.
Summary of the method: (§3)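 BDF1 or CDF1 mice given 10^6 ascitic P-388 leukemia cells ip, then treated ip on days 1, 5 and 9. Cures are survivors over total treated at 30 days.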

Mus musculus [5] = experiment: Percent increase in median life span of BDF1 mice with P-388 leukemia at dose 160 mg/kg administered intraperitoneally; details: BDF1, P388, ip, route intraperitoneal
Mus musculus [6] = experiment: Percent increase in median life span of BDF1 mice with B-16 melanoma at dose 3.1 mg/kg administered intraperitoneally; details: BDF1, B16, ip, route intraperitoneal; summary of the method: as §2
Mus musculus [7] = species: Mus musculus; experiment: Cures is the number of survivors of the total treated mice (10) with B-16 melanoma, at 60 days; summary of the method: as §1
Mus musculus [8] = experiment: Percent increase in median life span of BDF1 mice with P-388 leukemia at dose 3.1 mg/kg administered intraperitoneally; details: BDF1, P388, ip, route intraperitoneal
Mus musculus [9] = experiment: Percent increase in median life span of BDF1 mice with B-16 melanoma at dose 6.25 mg/kg administered intraperitoneally; details: BDF1, B16, ip, route intraperitoneal; summary of the method: as §2
Mus musculus [10] = species: Mus musculus; experiment: Cures is the number of survivors of the total treated mice (10) with advanced B-16 melanoma, at 30 days.
Mus musculus [11] = experiment: Percent increase in median life span of BDF1 mice with P-388 leukemia at dose 6.25 mg/kg administered intraperitoneally; range 125-145%; 1, 5, 9 days of ip treatment relative to tumor inoculation; details: BDF1, P388, ip, 216 h, route intraperitoneal
Summary of the method: (§4)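 BDF1 or CDF1 mice given 10^6 ascitic leukemia cells ip, then dosed ip on days 1, 5 and 9. Read-out is percent increase in life span versus untreated controls. Cures were scored as survivors/total at 30 days; when cures reached 50% or more, the run was extended until a specific ILS could be calculated. T/C ≥125% counted as significant.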

Mus musculus [12] = species: Mus musculus; experiment: Cures is the number of survivors of the total treated mice (10) with B-16 melanoma, at 60 days.; summary of the method: as §1
Mus musculus [13] = experiment: Percent increase in median life span of BDF1 mice with B-16 melanoma at dose 6.25 mg/kg administered intraperitoneally; 1-9 days of ip treatment relative to tumor inoculation; details: BDF1, B16, ip, route intraperitoneal; summary of the method: as §2
Mus musculus [14] = species: Mus musculus; experiment: Cures is the number of survivors of the total treated mice (12) with P-388 leukemia, at 30 days.; summary of the method: as §3
Mus musculus [15] = species: Mus musculus; experiment: Cures is the number of survivors of the total treated mice (5) with L-1210 leukemia, at 30 days.
Mus musculus [16] = experiment: Percent increase in median life span of BDF1 mice with L-1210 leukemia at dose 6.2 mg/kg administered intraperitoneally; 1, 5, 9 days of ip treatment relative to tumor inoculation; details: BDF1, L1210, ip, 216 h, route intraperitoneal; summary of the method: as §4
Mus musculus [17] = experiment: Percent increase in median life span of BDF1 mice with advanced B-16 melanoma at dose 6.2 mg/kg administered intraperitoneally; 5, 9, 13 days of ip treatment relative to tumor inoculation; details: B16, ip, 312 h, route intraperitoneal
Mus musculus [18] = experiment: Percent increase in median life span of BDF1 mice with Colon 26 at dose 12.5 mg/kg administered intraperitoneally; 1, 5, 9 days of ip treatment relative to tumor inoculation; details: BDF1, Colon 26, ip, 216 h, route intraperitoneal
Mus musculus [19] = species: Mus musculus; experiment: Cures is the number of survivors of the total treated mice (10) with Colon 26, at 60 days.
Mus musculus [20] = experiment: Percent increase in median life span of BDF1 mice with P-388 leukemia at dose 18.8 mg/kg administered intraperitoneally; details: BDF1, P388, ip, route intraperitoneal
Mus musculus [21] = experiment: Percent increase in median life span of BDF1 mice with P-388 leukemia at dose 225 mg/kg administered intraperitoneally; details: BDF1, P388, ip, route intraperitoneal

SMILES: Br.Br.CN(C)CC/N=C(\S)N/N=C/c1c2ccccc2c(/C=N/N/C(S)=N/CCN(C)C)c2ccccc12
- Cures (Mus musculus [1]): 0
- ILS at 6.25 mg/kg (Mus musculus [2]): 106%
- ILS at 3 mg/kg (Mus musculus [3]): 47%
- Cures (Mus musculus [4]): 0

SMILES: Cc1cc2c(/C=N/NC3=NCCN3)c3ccccc3c(/C=N/NC3=NCCN3)c2cc1C.Cl.Cl
- ILS at 160 mg/kg (Mus musculus [5]): 77%
- Cures (Mus musculus [1]): 0
- Cures (Mus musculus [4]): 0
- ILS at 3.1 mg/kg (Mus musculus [6]): 76%

SMILES: CCc1ccc2c(/C=N/NC3=NCCN3)c3ccccc3c(/C=N/NC3=NCCN3)c2c1.Cl.Cl
- Cures (Mus musculus [7]): 1
- ILS at 3.1 mg/kg (Mus musculus [8]): 64%
- Cures (Mus musculus [4]): 0
- ILS at 6.25 mg/kg (Mus musculus [9]): 97%

SMILES: Cc1ccc2c(/C=N/NC3=NCCN3)c3ccccc3c(/C=N/NC3=NCCN3)c2c1.Cl.Cl
- Cures (Mus musculus [10]): 3
- ILS at 6.25 mg/kg (Mus musculus [11]): 145%
- Cures (Mus musculus [12]): 4
- ILS at 6.25 mg/kg (Mus musculus [13]): 172%
- Cures (Mus musculus [14]): 1
- Cures (Mus musculus [15]): 0
- ILS at 6.2 mg/kg (Mus musculus [16]): 42%
- ILS at 6.2 mg/kg (Mus musculus [17]): 35%
- ILS at 12.5 mg/kg (Mus musculus [18]): ≥ 63%
- Cures (Mus musculus [19]): 0

SMILES: Cc1ccc(C)c2c(/C=N/NC3=NCCN3)c3ccccc3c(/C=N/NC3=NCCN3)c12.Cl.Cl
- ILS at 18.8 mg/kg (Mus musculus [20]): 57%
- Cures (Mus musculus [1]): 0
- Cures (Mus musculus [4]): 0

SMILES: C(=N\NC1=NCCN1)/C1c2ccccc2C(/C=N/NC2=NCCN2)c2cc3ccccc3cc21 (stereo unspecified)
- ILS at 225 mg/kg (Mus musculus [21]): 105%
